From the RNAGym collection of RNA variant scans (doi:10.1126/science.aae0568)
Fewer inactive variants are shown than the library holds.

B1: tRNA (parent)
chain: GUUCCGUUGGCGUAAUGGUAACGCGUCUCCCUCCUAAGGAGAAGACUGCGGGUUCGAGUCCCGUACGGAACG

Variants of: B1
Assay: yeast fitness relative to wild type (ratio to wild type); higher = fitter; tRNA-Arg(CCU), competitive growth, 37 C, YPD
Procedure, shortened: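 The tRNA-Arg(CCU) gene variants were made by chemical synthesis with a 3% per-site mutation rate at 69 sites and inserted at the native genomic locus of Saccharomyces cerevisiae. After pooling, the strains were competed in YPD at 37°C for 24 hours in six parallel replicates. Gene amplicons from the start population and each end population were read by 100-nucleotide paired-end sequencing, and Darwinian fitness relative to wild type was taken from genotype frequency changes. Genotypes needed ≥ 100 starting reads, and estimates < 0.5 were set to 0.5.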

Going from G9A C22A to G9A C22A A37U C55G, the yeast fitness falls from 0.919 to ≤ 0.5.

Going from G9A C22A A57G to G9A C22A C55U, the yeast fitness falls from 0.628 to 0.626.

First: G9A C22A C61U
Second: G9A C22A U53A A57G
The yeast fitness of the first is higher: 0.622 for the first, 0.554 for the second.

First: G9A C22G
Second: G9A C22G C31U A65C C66A
The yeast fitness of the first is higher: 0.869 for the first, ≤ 0.5 for the second.

Compared with G9A C22G U35C A37U, G9A C22U is higher in yeast fitness: 0.535 for the first, 1.04 for the second.

G9A C22U C30A C49A C55A C62U C66U and G9A C22U C30G C61U A70U cannot be ordered by yeast fitness: ≤ 0.5 for the first, ≤ 0.5 for the second.

Compared with G9A C22U C30U, G9A C22U U26A A43U A65U is lower in yeast fitness: 0.519 for the first, ≤ 0.5 for the second.

G9A C24A A36C A37G C49A and G9A C24A C49A A57C cannot be ordered by yeast fitness: ≤ 0.5 for the first, ≤ 0.5 for the second.

G9A C24A C55A and G9A C24A G38A cannot be ordered by yeast fitness: ≤ 0.5 for the first, ≤ 0.5 for the second.

Going from G9A C24A U59A to G9A C24G, the yeast fitness rises from ≤ 0.5 to 0.594.

G9A C24G C27U G44C C61G and G9A C24G C29G G39C C55A cannot be ordered by yeast fitness: ≤ 0.5 for the first, ≤ 0.5 for the second.

First: G9A C24G C34G A69U
Second: G9A C24G C49U C55G G58A
The yeast fitness of the first is higher: 0.533 for the first, ≤ 0.5 for the second.

G9A C24G G41C U53C G58U and G9A C24G U35C C49U C61G cannot be ordered by yeast fitness: ≤ 0.5 for the first, ≤ 0.5 for the second.

First: G9A C24U
Second: G9A C24U A40U A57C
The yeast fitness of the first is higher: 0.997 for the first, ≤ 0.5 for the second.

Compared with G9A C24U A65C, G9A C24U C30U U32G A65C C66G is lower in yeast fitness: 0.536 for the first, ≤ 0.5 for the second.

Going from G9A C24U U26G to G9A C27A A42C C49G G51C C55G C66U, the yeast fitness falls from 0.569 to ≤ 0.5.

First: G9A C27G
Second: G9A C27G A37G U53A
The yeast fitness of the first is higher: 0.757 for the first, ≤ 0.5 for the second.

Compared with G9A C27G C29A C49G, G9A C27G C31G A36U A40G G48A G52A C60A is higher in yeast fitness: ≤ 0.5 for the first, 0.575 for the second.

First: G9A C27G C31U C49G G58C
Second: G9A C27U A36G
The yeast fitness of the first is lower: ≤ 0.5 for the first, 0.59 for the second.

Going from G9A C29A A37G G58A to G9A C29A A42C C55U, the yeast fitness falls from 0.571 to ≤ 0.5.

Going from G9A C29A G50A A69C to G9A C29G G44A, the yeast fitness rises from ≤ 0.5 to 0.614.

First: G9A C29G U53G
Second: G9A C29U
The yeast fitness of the first is lower: ≤ 0.5 for the first, 0.914 for the second.

Going from G9A C29U C46U C66U to G9A C29U C46U G67C, the yeast fitness falls from 0.637 to 0.583.

G9A C29U U47A A57G and G9A C29U U47A A65U cannot be ordered by yeast fitness: ≤ 0.5 for the first, ≤ 0.5 for the second.

Compared with G9A C30A, G9A C30A A42C is lower in yeast fitness: 0.964 for the first, 0.562 for the second.

Compared with G9A C30A G39A U47A G63C, G9A C30G is higher in yeast fitness: ≤ 0.5 for the first, 0.707 for the second.

G9A C30G C31G U32A C66U and G9A C30G G68U cannot be ordered by yeast fitness: ≤ 0.5 for the first, ≤ 0.5 for the second.

Compared with G9A C30G U32C A40G G50C A57U, G9A C30U is higher in yeast fitness: ≤ 0.5 for the first, 0.888 for the second.

First: G9A C31A A42C
Second: G9A C31A A42C A57G
The yeast fitness of the first is higher: 0.54 for the first, 0.522 for the second.

G9A C31A A43U C61A and G9A C31G A65C cannot be ordered by yeast fitness: ≤ 0.5 for the first, ≤ 0.5 for the second.

G9A C31U A37C G63A and G9A C31U A40C C66A cannot be ordered by yeast fitness: ≤ 0.5 for the first, ≤ 0.5 for the second.

G9A C31U A40G G52C A65G A69G and G9A C31U C49U A69C cannot be ordered by yeast fitness: ≤ 0.5 for the first, ≤ 0.5 for the second.

Compared with G9A C31U U53A, G9A C33G G44A C49G is lower in yeast fitness: 0.638 for the first, 0.607 for the second.

First: G9A C33U
Second: G9A C33U A36C A45C G48A C55A
The yeast fitness of the first is higher: 0.897 for the first, ≤ 0.5 for the second.

Compared with G9A C33U A36U U59A, G9A C33U A37U is higher in yeast fitness: ≤ 0.5 for the first, 0.605 for the second.

First: G9A C33U A42C A69U
Second: G9A C33U C55G
The yeast fitness of the first is lower: ≤ 0.5 for the first, 0.66 for the second.

First: G9A C34A
Second: G9A C34A A45C
The yeast fitness of the first is higher: 0.704 for the first, 0.541 for the second.

G9A C34A G58A A70C and G9A C34G C66U cannot be ordered by yeast fitness: ≤ 0.5 for the first, ≤ 0.5 for the second.

First: G9A C34G U53C A57C A69U
Second: G9A C34U
The yeast fitness of the first is lower: ≤ 0.5 for the first, 0.793 for the second.

First: G9A C34U A69U
Second: G9A C34U C61G
The yeast fitness of the first is higher: 0.549 for the first, 0.521 for the second.

Going from G9A C46G to G9A C46G C49U A69U, the yeast fitness rises from 0.993 to 1.11.

Going from G9A C46G U53C A65G to G9A C49A, the yeast fitness rises from ≤ 0.5 to 0.654.

Going from G9A C49G to G9A C49U A69U, the yeast fitness falls from 0.896 to 0.785.

G9A C49U C55A and G9A C55G U64A cannot be ordered by yeast fitness: ≤ 0.5 for the first, ≤ 0.5 for the second.

Going from G9A C60G to G9A C62A C66U, the yeast fitness falls from 0.629 to ≤ 0.5.

Going from G9A C62G to G9A C62U, the yeast fitness rises from 0.896 to 0.916.

First: G9A C62U A70U
Second: G9A C66A
The yeast fitness of the first is lower: 0.68 for the first, 0.775 for the second.

Going from G9A C66G to G9A G10A A21G G56A A65U, the yeast fitness falls from 0.703 to ≤ 0.5.

Going from G9A G10A C31G G52A to G9A G10A C31G G52A C61G, the yeast fitness falls from 0.531 to ≤ 0.5.

G9A G10A C31G G52A C62A and G9A G10A U28C cannot be ordered by yeast fitness: ≤ 0.5 for the first, ≤ 0.5 for the second.

G9A G10C C34A and G9A G10C G17A G25A cannot be ordered by yeast fitness: ≤ 0.5 for the first, ≤ 0.5 for the second.

G9A G10C G17A G25A C31U and G9A G10C G25C C33U C62A C66U cannot be ordered by yeast fitness: ≤ 0.5 for the first, ≤ 0.5 for the second.

Compared with G9A G12A C22U U53G, G9A G12A C49U is higher in yeast fitness: ≤ 0.5 for the first, 0.692 for the second.

G9A G12C C31A C33G A45G A70U and G9A G12C G25C C30G C31A G50A G51C cannot be ordered by yeast fitness: ≤ 0.5 for the first, ≤ 0.5 for the second.

G9A G12U A14U A37U C49G C60G and G9A G12U A14U A65U cannot be ordered by yeast fitness: ≤ 0.5 for the first, ≤ 0.5 for the second.

Going from G9A G12U A14U U53A to G9A G17C A45U A65C, the yeast fitness rises from 0.529 to 0.583.

Going from G9A G17C C29G to G9A G18A C24A G39A A43C, the yeast fitness falls from 0.567 to 0.558.

Compared with G9A G18A C24G A45U, G9A G18A C60G is lower in yeast fitness: 0.52 for the first, ≤ 0.5 for the second.

G9A G23A G25C U28C and G9A G23C A37G cannot be ordered by yeast fitness: ≤ 0.5 for the first, ≤ 0.5 for the second.

Compared with G9A G23C A45G, G9A G23C C30G A40U C46U is higher in yeast fitness: 0.575 for the first, 0.58 for the second.

Going from G9A G23C U59A to G9A G25C A42C, the yeast fitness rises from ≤ 0.5 to 1.

Compared with G9A G25C C30U A57G, G9A G25C C30U G51C G58U is lower in yeast fitness: 0.526 for the first, ≤ 0.5 for the second.

Compared with G9A G25U A36U G56C A65C, G9A G38A A69C is higher in yeast fitness: 0.717 for the first, 0.724 for the second.

Compared with G9A G38A C62U, G9A G38C is lower in yeast fitness: 0.939 for the first, 0.758 for the second.

First: G9A G38C C66U
Second: G9A G39C G44C C55A
The yeast fitness of the first is lower: ≤ 0.5 for the first, 0.606 for the second.

Compared with G9A G41A, G9A G44A G48A G50C is lower in yeast fitness: 1.02 for the first, ≤ 0.5 for the second.

First: G9A G48A G50C
Second: G9A G48A G50C A65G C66U
The yeast fitness of the first is higher: 0.581 for the first, ≤ 0.5 for the second.

Going from G9A G48A G68C to G9A G50A C55U, the yeast fitness falls from 0.984 to 0.59.

G9A G51A A57U U59C and G9A G52A C61U A69C cannot be ordered by yeast fitness: ≤ 0.5 for the first, ≤ 0.5 for the second.

First: G9A G56A C62U G67A
Second: G9A G58A
The yeast fitness of the first is lower: 0.525 for the first, 0.918 for the second.

First: G9A G63C
Second: G9A G67U
The yeast fitness of the first is higher: 0.872 for the first, 0.863 for the second.

First: G9A G68A
Second: G9A G68A A69C
The yeast fitness of the first is higher: 0.864 for the first, 0.802 for the second.

Compared with G9A U13A, G9A U13A A65G C66U is lower in yeast fitness: 1.03 for the first, ≤ 0.5 for the second.

Going from G9A U13A A69C to G9A U13A A69U, the yeast fitness rises from 0.809 to 0.811.

G9A U13C A21U A36G A40C A69U and G9A U13C C27G U53A C60A A65G cannot be ordered by yeast fitness: ≤ 0.5 for the first, ≤ 0.5 for the second.

Compared with G9A U13G A36G, G9A U13G A36G U59A is higher in yeast fitness: 0.574 for the first, 0.68 for the second.

Going from G9A U16A to G9A U16A A42C U53C A65C, the yeast fitness falls from 1.08 to ≤ 0.5.

First: G9A U16A G25C C46G
Second: G9A U16C
The yeast fitness of the first is lower: 0.588 for the first, 1.05 for the second.

G9A U16C A20C A40G C55U and G9A U16C A20G A42G cannot be ordered by yeast fitness: ≤ 0.5 for the first, ≤ 0.5 for the second.

G9A U16C C29G C31A C33G G41A A43G and G9A U16C C30G C34G A40G C61G A69G cannot be ordered by yeast fitness: ≤ 0.5 for the first, ≤ 0.5 for the second.

First: G9A U16C G41A G58A
Second: G9A U16G A42C
The yeast fitness of the first is lower: ≤ 0.5 for the first, 0.955 for the second.

First: G9A U19A U26A C34U
Second: G9A U19C A43U
The yeast fitness of the first is lower: ≤ 0.5 for the first, 0.713 for the second.

Going from G9A U19C C66U to G9A U19G A37C A43U C46G, the yeast fitness falls from 0.742 to 0.581.

For G9A U19G C31G, the yeast fitness was ≤ 0.5.
